Screening data from PubChem.
The list is not random: actives were taken first. Their share in the collection is about 3.3%.
sPLA2-III inh: human group III sPLA2 inhibitors, primary screen, biochemical, QFRET, BODIPY PC-A2 liposome substrate. AID 743126, 2013. 370,000 compounds, 0.56% hits. QFRET BODIPY PC-A2 liposome hydrolysis, fluorescence. inhibition, % at 12.2 µM. Group 3 secretory phospholipase A2 (Homo sapiens), Q9NZ20;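 active means inhibition above mean plus 3 SD of compounds lying within the high and low control bounds, cut at about 19% in these data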;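 further: 0% = median of test compound wells and 100% = no enzyme DMSO wells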
m5-HT2A agonist: mouse Htr2a agonists via beta-arrestin recruitment, primary screen, cell-based, luminescence; 5-hydroxytryptamine receptor 2A (Mus musculus), P35363; CHO-K1 mHTR2A beta-arrestin complementation; percent of 30 µM serotonin response; activation, % at 7.6 µM; 360,000 compounds, 0.66% hits; AID 624169, 2012;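 active means activation above a run cutoff, the mean activation of all tested compounds plus 3 SD, cut at about 14% in these data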;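 further: 0% = plate median of compound wells and 100% = 30 µM serotonin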
Target sequence (P35363 whole entry, looked up): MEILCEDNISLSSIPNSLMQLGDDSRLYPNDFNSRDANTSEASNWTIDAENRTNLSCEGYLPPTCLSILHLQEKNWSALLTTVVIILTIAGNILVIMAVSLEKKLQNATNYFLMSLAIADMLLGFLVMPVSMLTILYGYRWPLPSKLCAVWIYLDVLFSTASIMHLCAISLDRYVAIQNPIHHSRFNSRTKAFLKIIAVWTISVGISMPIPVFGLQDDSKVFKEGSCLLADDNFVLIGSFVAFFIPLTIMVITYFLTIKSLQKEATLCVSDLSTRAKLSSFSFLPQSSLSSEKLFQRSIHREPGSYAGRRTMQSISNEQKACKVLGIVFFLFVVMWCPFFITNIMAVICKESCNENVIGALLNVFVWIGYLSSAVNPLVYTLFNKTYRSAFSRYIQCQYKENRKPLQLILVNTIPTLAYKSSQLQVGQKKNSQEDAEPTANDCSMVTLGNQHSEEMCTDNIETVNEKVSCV
PfM18AAP inh: PfM18AAP inhibitors, malaria aminopeptidase, primary screen, biochemical, QFRET, recombinant enzyme. 290,000 compounds, 1.2% hits. inhibition, % at 7.35 µM. H-Glu-NHMec fluorogenic cleavage;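 active means inhibition above the campaign mean inhibition over all tested compounds plus 3 SD, cut at about 28% in these data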;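 further: 0% = plate median of test compound wells and 100% = 2 mM ZnCl2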
NRP1-CendR mod: modulators of CendR peptide binding to NRP-1, primary screen, biochemical, fluorescence polarization, uHTS; Neuropilin-1 (Homo sapiens), O14786; FAM-RPARPAR peptide binding to NRP-1; inhibition, % at 25 µM; 360,000 compounds, 0.85% hits;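 active means inhibition or corrected inhibition above about 18%, plus a signal ratio from 0.5 to 1.5, limit read from the data, passing the limit was not always enough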
Arr AP2 block: inhibitors of beta-arrestin/AP2 binding, primary screen, biochemical, GPCR trafficking, flow cytometry; beta-arrestin 1 C-terminal peptide binding to AP2 beta2-adaptin appendage (human); FITC-arrestin peptide / GST-AP2 beads; AP2 beta2 appendage carries R879A mutation; inhibition, % at 10 µM; 340,000 compounds, 0.31% hits; AID 504490, 2011;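 active means inhibition above a set limit, near 3 SD of compounds lacking own fluorescence, cut at about 54% in these data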;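 further: plate controls were DMSO wells for no effect and 5 µM unlabelled arrestin peptide for full effect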
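Assay system: GST-AP2 R879A bound to glutathione beads, E. coli-expressed; Medium: PBS with 0.05% Tween 20 and 0.1% BSA; Also added: fluorescein-tagged arrestin peptide at 50 nM final; Timing: 12 min plus 1 h, RT; Measured by: flow cytometry, FL1 (488/535 nm); Evaluation: percent drop in bead-associated FITC signal.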
Lipid droplet: inhibitors of hepatocyte lipid droplet formation, primary screen, imaging, high-throughput imaging, BODIPY stain. inhibition, % at 6.5 µM. 240,000 compounds, 0.4% hits. AID 1656, 2009. AML12 mouse hepatocytes, oleate lipid droplets;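 active means lipid droplet intensity inhibited by at least 50%, with more than 500 cells counted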
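Test system: AML12 mouse liver cells; schedule: overnight exposure; technique: high-content imaging of BODIPY-stained droplets and DAPI nuclei; read-out: % inhibition of corrected integrated BODIPY droplet signal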
Starred values were filed as active, the others as inactive; ? = inconclusive; · = no result shown.

SMILES	sPLA2-III inh	m5-HT2A agonist	PfM18AAP inh	NRP1-CendR mod	Arr AP2 block	Lipid droplet
COC(=O)[C@]12C[C@H](CC(=O)NCc3cccc(C(F)(F)F)c3)C(=O)N(CCC3=CCCCC3)C1=C[C@H](COCc1ccccc1)O[C@@H]2C	-15.2	·	·	·	·	·
Cc1cccc(N(CC(=O)NC2CCCC2)C(=O)CS(=O)CC(=O)Nc2ccc3c(c2)OCO3)c1C (stereo not drawn)	-2.6	-3.3	7.7	28.2*	-11.1	-5.7
NS(=O)(=O)c1ccc(CCNC(=O)CNC(=O)c2ccc(Br)o2)cc1	·	2.9	·	19.3*	16.7	·
CCOc1ccc(NC(C)=O)cc1N	3.9	-1.3	·	4.4	2.3	·
CCCCCCCCCOC(=O)C1N2C(=O)[C@@H](NC(=O)COc3ccccc3)[C@H]2SC1(C)C (stereo partly drawn)	-0.2	-2.9	·	21.9*	3.0	·
O=C(Nc1cccc(Br)c1)c1ccc(CSc2ccccc2)cc1	1.4	-5.0	-3.1	39.9*	7.5	·
COc1ccc(NC(=O)c2nc[nH]c2C(=O)N2CCC(C)CC2)cc1	-9.7	-3.0	·	24.9*	1.6	25.9
Cc1sc2cc3c(c(C(=O)c4ccccc4)[n+]2c1C)-c1cccc2cccc-3c12	19.0	·	2.3	·	·	-47.0
CCOC(=O)c1c(C)[nH]c(C(=O)COC(=O)/C=C/c2cccc(OC)c2OC)c1C	17.6	-1.2	-16.8	-5.6	-0.3	-3.8
Cc1ccc(S(=O)(=O)N2C[C@H]3N(C(=O)OC(C)C)N(C(=O)OC(C)C)C[C@H](OC(=O)NCc4ccccc4F)[C@@]3(O)C2)cc1	-18.2	-3.0	·	0.7	·	·
CCOC(=O)/C=C1\SC(C)C(=O)N1CC(=O)N(CCC#N)c1ccccc1 (stereo not drawn)	7.4	2.4	·	-0.5	3.6	·
C=CCN(CC#CC1=CCCCC1)Cc1ccccc1	9.9	·	·	·	·	·
COC(=O)Cc1ccc2sc(-c3ccccc3)nc2c1	-7.6	-1.9	2.9	0.7	19.8	6.2
CCOc1ccc2[nH]cc(C(=O)NCc3ccc(F)cc3)c(=O)c2c1	-10.0	0.1	0.0	39.0*	10.7	·
COCC(C)N1C(=O)Cc2c1nc(N)c1c(N)nc(N3CCN(c4ccccc4F)CC3)c(C#N)c21 (stereo not drawn)	24.7*	-5.6	-1.2	-0.1	16.9	4.0
COc1ccc(CN2CCN(C(=O)c3cccs3)CC2)cc1Br	-1.1	8.7	29.2*	9.2	-8.6	·
COc1ccccc1C(=O)Nc1onc(C)c1C#N	3.6	8.9	2.7	19.8*	-8.1	5.8
O=C(CC(=O)c1ccccc1)Nc1ccc([N+](=O)[O-])cc1	-9.7	-2.8	·	25.4*	-14.3	·
CCOC(=O)C(=O)N/N=C/c1ccc(F)cc1	-1.1	-1.0	4.7	-7.2	-7.1	3.7
Cc1ccn(C(=O)c2cc3c(C)nn(-c4ccccc4)c3s2)n1	·	0.8	-3.5	27.7*	31.3	·
Cc1ccc(C(=O)OCC(=O)Nc2ccc(C)c(S(=O)(=O)N3CCCCC3)c2)c(O)c1	4.9	7.7	·	3.1	·	·
COc1ccc(-c2cn(CCO)c(-c3ccc(Cl)nc3)n2)cc1	3.5	0.7	·	17.5*	1.1	·
CC1CCN(C(=O)c2nc[nH]c2C(=O)N2CCC(C)CC2)CC1	4.1	-2.4	·	36.3*	4.5	·
O=C(OCCCN1CCC2(CCCCC2)C1=O)c1ccccc1	9.2	·	·	·	·	·
CCOC(=O)C1=C(C(=O)OCC)C2N(Cc3ccc(C#N)cc3)c3ccccc3[C@@]23C[C@@H](C(=O)OC)N(S(=O)(=O)c2cccs2)C3=N1 (stereo partly drawn)	-2.9	·	·	·	·	·
SMILES	sPLA2-III inh	m5-HT2A agonist	PfM18AAP inh	NRP1-CendR mod	Arr AP2 block	Lipid droplet
O=C(CSc1cccc2cccnc12)N/N=C/c1cccc(O)c1	-14.4	3.6	10.6	-8.8	12.6	2.9
CN(C(=O)Cn1c(=O)oc2ccccc21)C1CCCCC1	0.9	-2.9	·	20.0*	4.3	·
CNC(=O)C[C@@H]1CC[C@@H]2[C@H](COC[C@H](O)CN2S(=O)(=O)c2ccccc2Cl)O1	-3.9	3.6	·	32.0*	·	·
O=C1c2cccc3cc([N+](=O)[O-])cc(c23)C(=O)N1CCN1CCCC1	1.3	2.4	1.7	30.1*	-1.7	?
COc1ccc(NC(=O)NNC(=O)C(O)(c2ccccc2)c2ccccc2)cc1	-2.6	12.2	8.9	28.2*	0.5	-4.9
Nc1ncnc2c1ncn2[C@@H]1O[C@H](C(=O)NCC2CCN(Cc3ccccc3)CC2)[C@@H](O)[C@H]1O	6.3	0.5	·	-8.6	·	·
O=C(CCNS(=O)(=O)c1ccc(Br)cc1)NCCc1ccc(Cl)cc1	-22.4	-7.4	1.2	26.6*	-2.6	-8.0
Oc1ccc(C2=CSC3=NCCN23)cc1O	5.4	7.4	55.2*	3.8	-0.5	·
O=C(C1CCN(S(=O)(=O)c2ccccc2)CC1)N1CCN(c2ccccc2)CC1	4.5	6.8	-5.2	11.2	13.5	0.7
CC(=O)N1N=C(c2ccc3ccccc3c2)OC1(C)C	-6.1	-2.0	-17.5	-10.1	-4.9	31.0
CC1=[N+](C)N(c2ccccc2)C(=O)C1N=Cc1ccccc1Cl (stereo not drawn)	0.3	-1.8	-0.2	18.4*	-0.2	1.2
O=C(Nc1sc2c(c1-c1nc3ccccc3s1)CCNC2)C(F)F	-6.3	·	·	·	·	·
COc1cc(C(=O)NCC(=O)NNC(=O)CN(C)S(=O)(=O)c2ccc(Cl)cc2)cc(OC)c1OC	-5.5	-4.8	·	27.1*	-0.7	·
CCCCCn1nnnc1C1(C)CSCC(=O)N1Cc1ccco1 (stereo not drawn)	1.6	·	·	·	·	·
Cc1[nH]n(-c2cccc3ccccc23)c(=O)c1/C=N/c1sc2c(c1C#N)CCC2	12.5	-3.1	13.9	-26.1	32.4	-3.9
Cc1noc(C)c1S(=O)(=O)N1CCCc2nc(-c3ccc(F)cc3)ccc21	-2.8	·	·	·	·	·
COC1=CC(=NCl)C=CC1=NCl	·	-1.6	·	54.3*	·	·
CCC(=O)Nc1cc2c3c(c1)CCC(=O)N3CCC2	0.6	2.4	-1.4	25.7*	-2.8	-4.4
COc1ccc(/C=N\NS(=O)(=O)c2ccc(Cl)cc2)cc1COc1ccccc1[N+](=O)[O-]	-5.1	-4.3	-7.4	24.4*	4.5	-2.8
c1coc(-c2nc(-c3ccco3)c(-c3ccco3)nc2-c2ccco2)c1	10.9	3.4	59.8*	-35.6	51.0	·
C=CCc1cccc(OC)c1OCCOCCn1ccnc1	-20.3	-0.6	5.4	-2.7	11.2	-28.7
